{"source": "paper PMC8359308", "about": "(Clinical Pharmacology in Drug Development, 2020)", "key": {"[1]": {"tested_on": "cytochrome P450 (CYP) 3A4/5", "settings": "human hepatocytes, reaction phenotyping; cited from earlier work"}, "[2]": {"assay": "Phase I single-dose pharmacokinetics of unbound plasma glasdegib", "format": "in vivo, human", "settings": "single oral 100 mg, fasted", "how_it_was_run": "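Single oral 100 mg tablet with about 240 mL water after a fast of at least 10 h, with no food for 4 h post-dose. Unbound samples were taken predose and at 1, 2 and 4 h. K2EDTA plasma was dialysed against PBS to equilibrium (6 h). Sertraline (300 ng/mL) served as positive control and glasdegib (100 ng/mL) as dialysis QC. Samples were read by LC-MS/MS (LLQ 1 ng/mL). Unbound parameters = fu × total noncompartmental values.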"}, "[3]": {"settings": "mostly normal hepatic function or mild hepatic impairment; cited from earlier work"}, "[4]": {"assay": "Unbound fraction in plasma by equilibrium dialysis", "format": "in vitro ADME, human", "settings": "for f u (fraction of unbound drug in plasma): geometric mean (%CV); for f u in plasma: statistic not given"}, "[5]": {"settings": "rifampin coadministered versus glasdegib alone; cited from earlier work"}, "[6]": {"assay": "Safety assessment after single oral 100 mg dose", "format": "in vivo, human", "settings": "all 24 participants", "how_it_was_run": "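Participants were confined from day -1 through day 6, with telephone follow-up 28–35 days post-dose. AEs, laboratory values, physical examination, vital signs, ECGs and concomitant medications were monitored throughout. AEs were treatment-emergent if onset or worsening came after dosing and before follow-up, and were coded with MedDRA 22.0. Baseline was the last predose measurement. Analysis was descriptive.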"}, "[7]": {"format": "in vivo, human", "settings": "for AUC(0-inf) / AUC(0-t) / Tmax: po, total glasdegib; for AUC(0-inf): AUCinf; for AUC(0-inf) / AUC(0-t) / Tmax / CL/F, total glasdegib / Cmax, total glasdegib: single oral 100 mg, fasted; for AUC(0-t): AUClast; for Tmax: median (range)", "how_it_was_run": "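Single oral 100 mg tablet dose of test compound after ≥10 h fast, with about 240 mL water and no food for 4 h. Plasma drawn predose and 1–120 h post-dose, total drug measured by validated LC-MS/MS. AUCinf (AUClast + Clast/kel, linear/log trapezoidal) and observed Cmax came from noncompartmental analysis. Log-transformed values were compared by one-way ANOVA (unequal variance), giving adjusted GMR versus normal-function controls with 90% CI.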"}, "[8]": {"settings": "food with high calories and high fat content or concurrent rabeprazole; cited from earlier work"}, "[9]": {"settings": "cited from earlier work"}, "[10]": {"settings": "ketoconazole coadministered versus glasdegib alone; cited from earlier work"}, "[11]": {"settings": "moderate hepatic impairment (n = 8), arithmetic mean ± SD"}, "[12]": {"settings": "moderate hepatic impairment (n = 8), geometric mean (%CV)"}, "[13]": {"settings": "normal hepatic function (n = 8), arithmetic mean ± SD"}, "[14]": {"settings": "normal hepatic function (n = 8), geometric mean (%CV)"}, "[15]": {"settings": "severe hepatic impairment (n = 8), arithmetic mean ± SD"}, "[16]": {"settings": "severe hepatic impairment (n = 8), geometric mean (%CV)"}, "[17]": {"settings": "human, plasma, 100 mg, moderate hepatic impairment (n = 8), arithmetic mean ± SD"}, "[18]": {"settings": "human, plasma, 100 mg, moderate hepatic impairment (n = 8), geometric mean (%CV)"}, "[19]": {"settings": "human, plasma, 100 mg, normal hepatic function (n = 8), arithmetic mean ± SD"}, "[20]": {"settings": "human, plasma, 100 mg, normal hepatic function (n = 8), geometric mean (%CV)"}, "[21]": {"settings": "human, plasma, 100 mg, severe hepatic impairment (n = 8), arithmetic mean ± SD"}, "[22]": {"settings": "human, plasma, 100 mg, severe hepatic impairment (n = 8), geometric mean (%CV)"}, "[23]": {"settings": "severe hepatic impairment cohort"}}, "note": "Like-named read-outs stand apart in the source and are kept apart here.", "data": [{"smiles": "CN1CC[C@@H](NC(=O)Nc2ccc(C#N)cc2)C[C@@H]1c1nc2ccccc2[nH]1", "note": "[glasdegib]", "values": [{"measurement": "enzyme in glasdegib biotransformation", "setting": "[1]", "value": "major enzyme"}, {"measurement": "CLu/F, unbound glasdegib", "setting": "[2]; [11]", "value": "104.6 ± 34.6", "unit": "L/h"}, {"measurement": "CLu/F, unbound glasdegib", "setting": "[2]; [12]", "value": "100.2 (31) L/h"}, {"measurement": "CLu/F, unbound glasdegib", "setting": "[2]; [13]", "value": "124.7 ± 43.5", "unit": "L/h"}, {"measurement": "CLu/F, unbound glasdegib", "setting": "[2]; [14]", "value": "118.4 (35) L/h"}, {"measurement": "CLu/F, unbound glasdegib", "setting": "[2]; [15]", "value": "111.9 ± 58.1", "unit": "L/h"}, {"measurement": "CLu/F, unbound glasdegib", "setting": "[2]; [16]", "value": "101.6 (47) L/h"}, {"measurement": "baseline hepatic function as covariate for variation in glasdegib PK", "setting": "[3]", "value": "not a statistically significant covariate"}, {"measurement": "f u (fraction of unbound drug in plasma)", "setting": "[4]; moderate hepatic impairment (n = 8)", "value": "0.08 (7)"}, {"measurement": "f u in plasma", "setting": "[4]; moderate hepatic impairment group", "value": 0.08}, {"measurement": "f u (fraction of unbound drug in plasma)", "setting": "[4]; normal hepatic function (n = 8)", "value": "0.08 (16)"}, {"measurement": "f u in plasma", "setting": "[4]; normal hepatic function cohort", "value": 0.08}, {"measurement": "f u (fraction of unbound drug in plasma)", "setting": "[4]; severe hepatic impairment (n = 8)", "value": "0.12 (15)"}, {"measurement": "f u in plasma", "setting": "[4]; severe hepatic impairment group", "value": 0.12}, {"measurement": "higher f u compared with the normal function cohort", "setting": "[4]; severe impairment cohort", "value": 50, "unit": "%"}, {"measurement": "decrease in glasdegib AUCinf", "setting": "[5]", "value": "approximately 70%"}, {"measurement": "decrease in glasdegib Cmax", "setting": "[5]", "value": 35, "unit": "%"}, {"measurement": "clinically significant changes in laboratory values, vital signs, or ECGs", "setting": "[6]", "value": "no clinically significant changes in vital signs or ECGs"}, {"measurement": "deaths, serious AEs, severe treatment-emergent AEs, discontinuations", "setting": "[6]", "value": "no deaths, serious AEs, severe treatment‐emergent AEs, discontinuations from the study"}, {"measurement": "half-life", "setting": "[7]; human, plasma, oral, 100 mg, mean terminal half-life, range across all hepatic function groups", "value": "18.4 to 20.7", "unit": "h"}, {"measurement": "AUC(0-inf)", "setting": "[7]; [17]", "value": "12300 ± 3500", "unit": "ng·h/mL"}, {"measurement": "AUC(0-inf)", "setting": "[7]; [18]", "value": 11900, "unit": "ng·h/mL"}, {"measurement": "AUC(0-inf)", "setting": "[7]; [19]", "value": "11900 ± 6100", "unit": "ng·h/mL"}, {"measurement": "AUC(0-inf)", "setting": "[7]; [20]", "value": 10700, "unit": "ng·h/mL"}, {"measurement": "AUC(0-inf)", "setting": "[7]; [21]", "value": "8660 ± 3130", "unit": "ng·h/mL"}, {"measurement": "AUC(0-inf)", "setting": "[7]; [22]", "value": 8110, "unit": "ng·h/mL"}, {"measurement": "AUC(0-t)", "setting": "[7]; [17]", "value": "12200 ± 3460", "unit": "ng·h/mL"}, {"measurement": "AUC(0-t)", "setting": "[7]; [18]", "value": 11800, "unit": "ng·h/mL"}, {"measurement": "AUC(0-t)", "setting": "[7]; [19]", "value": "11800 ± 6080", "unit": "ng·h/mL"}, {"measurement": "AUC(0-t)", "setting": "[7]; [20]", "value": 10600, "unit": "ng·h/mL"}, {"measurement": "AUC(0-t)", "setting": "[7]; [21]", "value": "8480 ± 3100", "unit": "ng·h/mL"}, {"measurement": "AUC(0-t)", "setting": "[7]; [22]", "value": 7940, "unit": "ng·h/mL"}, {"measurement": "Tmax", "setting": "[7]; human, plasma, 100 mg, moderate hepatic impairment (n = 8)", "value": 2.5, "unit": "h"}, {"measurement": "Tmax", "setting": "[7]; human, plasma, 100 mg, normal hepatic function (n = 8)", "value": 1.5, "unit": "h"}, {"measurement": "Tmax", "setting": "[7]; human, plasma, 100 mg, severe hepatic impairment (n = 8)", "value": 1, "unit": "h"}, {"measurement": "reduction in AUCinf versus normal hepatic function, total glasdegib", "setting": "[7]; [23]", "value": 24, "unit": "%"}, {"measurement": "reduction in Cmax versus normal hepatic function, total glasdegib", "setting": "[7]; [23]", "value": 42, "unit": "%"}, {"measurement": "CL/F, total glasdegib", "setting": "[7]; [11]", "value": "8.8 ± 2.8", "unit": "L/h"}, {"measurement": "Cmax, total glasdegib", "setting": "[7]; [11]", "value": "899.8 ± 215.7", "unit": "ng/mL"}, {"measurement": "CL/F, total glasdegib", "setting": "[7]; [12]", "value": "8.4 (31) L/h"}, {"measurement": "Cmax, total glasdegib", "setting": "[7]; [12]", "value": "875.9 (26) ng/mL"}, {"measurement": "CL/F, total glasdegib", "setting": "[7]; [13]", "value": "10.2 ± 4.3", "unit": "L/h"}, {"measurement": "Cmax, total glasdegib", "setting": "[7]; [13]", "value": "989.9 ± 373.1", "unit": "ng/mL"}, {"measurement": "CL/F, total glasdegib", "setting": "[7]; [14]", "value": "9.3 (49) L/h"}, {"measurement": "Cmax, total glasdegib", "setting": "[7]; [14]", "value": "924.4 (43) ng/mL"}, {"measurement": "CL/F, total glasdegib", "setting": "[7]; [15]", "value": "13.3 ± 5.8", "unit": "L/h"}, {"measurement": "Cmax, total glasdegib", "setting": "[7]; [15]", "value": "612.0 ± 342.8", "unit": "ng/mL"}, {"measurement": "CL/F, total glasdegib", "setting": "[7]; [16]", "value": "12.3 (42) L/h"}, {"measurement": "Cmax, total glasdegib", "setting": "[7]; [16]", "value": "536.3 (59) ng/mL"}, {"measurement": "effect on glasdegib exposure", "setting": "[8]", "value": "minimal effect"}, {"measurement": "dose proportionality of pharmacokinetics", "setting": "[9]", "value": "linear dose‐proportional pharmacokinetics"}, {"measurement": "mean half-life", "setting": "[9]; clinical dose of 100 mg once daily", "value": 17.4, "unit": "h"}, {"measurement": "unbound in plasma", "setting": "[9]; plasma protein binding, moderately to highly bound", "value": "< 10", "unit": "%"}, {"measurement": "increase in glasdegib AUCinf", "setting": "[10]", "value": 2.4, "unit": "fold"}, {"measurement": "increase in glasdegib Cmax", "setting": "[10]", "value": 1.4, "unit": "fold"}]}]}
